Measured values reported in ChEMBL document CHEMBL3992514, “Synthesis, biological characterisation and structure activity relationships of aromatic bisamidines active against Plasmodium falciparum” (Eur J Med Chem, 2017).

Experiments:
[1] = test system: Plasmodium falciparum; assay: Antiparasitic activity against drug-resistant Plasmodium falciparum Dd2 infected in erythrocytes assessed as growth inhibition after 48 hrs by [3H]-hypoxanthine incorporation assay; format: functional, cell-based
[2] = test system: Plasmodium falciparum; assay: Antiparasitic activity against drug-sensitive Plasmodium falciparum 3D7 infected in erythrocytes assessed as growth inhibition after 48 hrs by SYBR green 1 dye-based flow cytometry; format: functional, cell-based; conditions: 3D7, 48 h
[3] = test system: HEK293; assay: Cytotoxicity against HEK293 cells assessed as decrease in cell viability after 24 hrs by Alamar blue assay; format: ADME, cell-based; conditions: Homo sapiens, HEK293, 24 h
[4] = Selectivity index, ratio of IC50 for HEK293 cells to IC50 for drug-sensitive Plasmodium falciparum 3D7 infected in erythrocytes; conditions: human
[5] = Selectivity index, ratio of IC50 for HEK293 cells to IC50 for drug-resistant Plasmodium falciparum Dd2 infected in erythrocytes; conditions: human
[6] = Cytotoxicity against HEK293 cells assessed as cell viability at 50 uM after 24 hrs by Alamar blue assay relative to control; format: cell-based; conditions: human, read-out: Activity
How it was run: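 HEK293 cells kept in DMEM with 10% FCS and 5 mM glutamine at 37 °C, 5% CO2; seeded at 1.5 × 10^3 cells per well, compound added immediately at 50 µM. After 24 h AlamarBlue added, incubated a further 21 h; resorufin fluorescence read at Ex 560/Em 590 nm. Triplicates over three independent experiments.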

[7] = Oral bioavailability in Sprague-Dawley albino rat at 1 mg/kg; format: ADME, organism-based; conditions: in vivo
[8] = Half life in Sprague-Dawley albino rat at 1 mg/kg, po; format: ADME, organism-based; conditions: in vivo
[9] = Cmax in Sprague-Dawley albino rat at 1 mg/kg, po; format: ADME, organism-based; parameters: dose 1 mg/kg, route oral; conditions: in vivo
[10] = Oral bioavailability in Swiss Webster mouse at 30 mg/kg; format: ADME, organism-based; conditions: in vivo
[11] = Cmax in Swiss Webster mouse at 30 mg/kg, po; format: ADME, organism-based; parameters: dose 30 mg/kg, route oral; conditions: in vivo
[12] = test system: Giardia intestinalis; assay: Antiparasitic activity against Giardia lamblia; format: functional; conditions: Giardia duodenalis
[13] = Half life in Swiss Webster mouse at 30 mg/kg, po; format: ADME, organism-based; conditions: in vivo
[14] = test system: Leishmania sp.; assay: Antiparasitic activity against Leishmania spp.; format: functional
[15] = test system: Plasmodium falciparum; assay: Antimalarial activity against Plasmodium falciparum in infected patient assessed as cure rate at 100 mg, po bid administered for 5 days measured every 12 hrs up to day 7, and on day 10, 14, 21, and 28 by Giemsa staining-based assay relative to control; format: functional
[16] = test system: Plasmodium vivax; assay: Antimalarial activity against hypnozoite-stage Plasmodium vivax in infected patient assessed as cure rate at 100 mg, po bid administered for 5 days measured every 12 hrs up to day 7, and on day 10, 14, 21, and 28 by Giemsa staining-based assay relative to control; format: functional

Row | Compound | IC50 [1] [µM] | IC50 [2] [µM] | IC50 [3] [µM] | selectivity ratio [4] | selectivity ratio [5] | further results
1 | Cc1c(-c2ccc(C(=N)N)cc2)oc(-c2ccc(C(=N)N)cc2)c1C | 0.06 | 0.033 | 74 | 2240 | 1230 | 
2 | N=C(N)c1ccc(-c2cc(CC(=O)NCCN3CCCCC3)c(-c3ccc(C(=N)N)cc3)o2)cc1 | > 10 | > 10 | > 50 |  |  | 
3 | CCN(CC)CCN=C(Nc1ccc(C(=N)N)cc1)Nc1ccc(C(=N)N)cc1 | > 10 | > 10 | > 50 |  |  | 
4 | Cc1c(-c2ccc(C(=N)NO)cc2)oc(-c2ccc(C(=N)NO)cc2)c1C | 7.15 | > 1 | > 50 |  | > 10 | 
5 | CCCOCc1c(-c2ccc(C(=N)N)cc2)oc(-c2ccc(C(=N)N)cc2)c1Cl | 0.14 | 0.09 |  |  |  | viability at 24 h, 50 µM [6]: 1%
6 | N=C(N)c1ccc(-c2cc(CC(=O)N3CCN(CCO)CC3)c(-c3ccc(C(=N)N)cc3)o2)cc1 | > 10 | > 10 | > 50 |  |  | 
7 | COCc1c(-c2ccc(C(=N)N)cc2)oc(-c2ccc(C(=N)N)cc2)c1COC | 0.9 | 1.04 | > 50 | > 48 | > 56 | 
8 | CN(C)CCCCNC(=O)Cc1cc(-c2ccc(C(=N)N)cc2)oc1-c1ccc(C(=N)N)cc1 | > 10 | > 10 | > 50 |  |  | 
9 | Cc1c(-c2ccc(C(=N)NC(C)C)cc2)oc(-c2ccc(C(=N)NC(C)C)cc2)c1C | 0.09 | 0.038 | 309 | 8130 | 3430 | 
10 | CCOC(=O)Cc1cc(-c2ccc(C(=N)N)cc2)oc1-c1ccc(C(=N)N)cc1 | 0.86 | 0.22 | 232 | 1060 | 270 | 
11 | CN(C)C(=O)Cc1cc(-c2ccc(C(=N)N)cc2)oc1-c1ccc(C(=N)N)cc1 | 3.83 | 5.76 | > 50 | > 8 | > 13 | 
12 | CN(C)CCNC(=O)Cc1cc(-c2ccc(C(=N)N)cc2)oc1-c1ccc(C(=N)N)cc1 | > 10 | > 10 | > 50 |  |  | 
13 | N=C(N)c1ccc(-c2cc(CC(=O)NCCC(c3ccccc3)c3ccccc3)c(-c3ccc(C(=N)N)cc3)o2)cc1 | 1.47 | 1.4 | > 50 | > 36 | > 34 | 
14 | Cc1c(-c2ccc(C(=N)NCC(C)C)cc2)oc(-c2ccc(C(=N)NCC(C)C)cc2)c1C | 0.15 | 0.038 | 33.1 | 870 | 220 | 
15 | CCNC(=N)c1ccc(-c2oc(-c3ccc(C(=N)NCC)cc3)c(C)c2C)cc1 | 0.03 | 0.02 | 33.3 | 1660 | 1110 | 
16 | CC(C)OCc1c(-c2ccc(C(=N)N)cc2)oc(-c2ccc(C(=N)N)cc2)c1COC(C)C | 1.2 | 1.08 | > 50 | > 46 | > 42 | 
17 | CN1CCN(C(=O)Cc2cc(-c3ccc(C(=N)N)cc3)oc2-c2ccc(C(=N)N)cc2)CC1 | > 10 | > 10 | > 50 |  |  | 
18 | CSCCCNC(=O)Cc1cc(-c2ccc(C(=N)N)cc2)oc1-c1ccc(C(=N)N)cc1 | 5.43 | 6.61 | > 50 | > 7 | > 10 | 
19 | N=C(N)c1ccc(-c2cc(CC(=O)NCCCc3ccccc3)c(-c3ccc(C(=N)N)cc3)o2)cc1 | 1.67 | 0.77 | > 50 | > 65 | > 30 | 
20 | CN(C)CCCNC(=O)Cc1cc(-c2ccc(C(=N)N)cc2)oc1-c1ccc(C(=N)N)cc1 | > 10 | > 10 | > 50 |  |  | 
21 | CN(C)CCN=C(Nc1ccc(C(=N)N)cc1)Nc1ccc(C(=N)N)cc1 | > 10 | > 10 | > 50 |  |  | 
22 | N=C(N)c1ccc(NC(=O)Nc2ccc(C(=N)N)cc2)cc1 | 0.21 | 0.046 | 266 | 5780 |  | 
23 | N=C(N)c1ccc(-c2cc(CC(=O)N3CCN(c4ncccn4)CC3)c(-c3ccc(C(=N)N)cc3)o2)cc1 | 17.4 | 7.54 | > 50 | > 7 | > 3 | 

Row | Compound | IC50 [1] [µM] | IC50 [2] [µM] | IC50 [3] [µM] | selectivity ratio [4] | selectivity ratio [5] | further results
24 | N=C(N)c1ccc(-c2cc(CC(=O)N3CCN(C(=O)c4ccccc4)CC3)c(-c3ccc(C(=N)N)cc3)o2)cc1 | > 10 | > 10 | > 50 |  |  | 
25 | N=C(N)c1ccc(-c2cc(CC(=O)NCC3CCCCC3)c(-c3ccc(C(=N)N)cc3)o2)cc1 | 2.42 |  | > 50 |  | > 20 | 
26 | N=C(N)c1ccc(-c2cc(CC(=O)NCCN3CCOCC3)c(-c3ccc(C(=N)N)cc3)o2)cc1 | > 10 | > 10 | > 50 |  |  | 
27 | CSCCNC(=O)Cc1cc(-c2ccc(C(=N)N)cc2)oc1-c1ccc(C(=N)N)cc1 | 5.48 | 6.09 | > 50 | > 8 | > 10 | 
28 | N=C(N)c1ccc(NC(=NCCN2CCCCC2)Nc2ccc(C(=N)N)cc2)cc1 | > 10 | > 10 | > 50 |  |  | 
29 | COCc1c(-c2ccc(C(=N)N)cc2)oc(-c2ccc(C(=N)N)cc2)c1Cl | 0.09 | 0.16 | 209 | 1310 | 2320 | 
30 | CONC(=N)c1ccc(-c2oc(-c3ccc(C(=N)NOC)cc3)c(C)c2C)cc1 | 10.6 | > 1 | > 50 |  | > 5 | 
31 | N=C(N)c1ccc(-c2cc(CC(=O)N3CCCCC3)c(-c3ccc(C(=N)N)cc3)o2)cc1 |  | 5.13 | > 50 | > 9 |  | 
32 | CCOCc1c(-c2ccc(C(=N)N)cc2)oc(-c2ccc(C(=N)N)cc2)c1COCC | 0.85 | 1.19 | > 50 | > 42 | > 59 | 
33 | N=C(N)c1ccc(-c2cc(CC(=O)N3CCN(C(c4ccc(F)cc4)c4ccc(F)cc4)CC3)c(-c3ccc(C(=N)N)cc3)o2)cc1 | 6.63 | 1.7 | > 50 | > 30 | > 8 | 
34 | CNC(=O)Cc1cc(-c2ccc(C(=N)N)cc2)oc1-c1ccc(C(=N)N)cc1 | 3.07 | 5.41 | > 50 | > 9 | > 16 | 
35 | CCN(CC)CCNC(=O)Cc1cc(-c2ccc(C(=N)N)cc2)oc1-c1ccc(C(=N)N)cc1 | > 10 | > 10 | > 50 |  |  | 
36 | N=C(N)c1ccc(-c2cc(CC(=O)NCC(c3ccccc3)c3ccccc3)c(-c3ccc(C(=N)N)cc3)o2)cc1 | 1.43 | 1.39 | > 50 | > 36 | > 35 | 
37 | CN1CCN(CCNC(=O)Cc2cc(-c3ccc(C(=N)N)cc3)oc2-c2ccc(C(=N)N)cc2)CC1 |  | > 10 | > 50 |  |  | 
38 | N=C(N)c1ccc(NC(=NCCc2ccccc2)Nc2ccc(C(=N)N)cc2)cc1 | > 10 | > 10 | > 50 |  |  | 
39 | CCCOCc1c(-c2ccc(C(=N)N)cc2)oc(-c2ccc(C(=N)N)cc2)c1COCCC | 0.31 | 0.39 | > 50 | > 161 | > 128 | 
40 | N=C(N)c1ccc(-c2cc(CC(=O)N3CCOCC3)c(-c3ccc(C(=N)N)cc3)o2)cc1 | > 10 | > 10 | > 50 |  |  | 
41 | CO/N=[14C](/N)c1ccc(-c2ccc(-c3ccc(/[14C](N)=N\OC)cc3)o2)cc1 |  |  |  |  |  | bioavailability [7]: 11%; half-life [8]: 0.9 h; Cmax [9]: 26.1 ng/mL
42 | N=C(N)c1ccc(-c2cc(CC(=O)NCCCO)c(-c3ccc(C(=N)N)cc3)o2)cc1 | 22.2 | > 10 | > 50 |  | > 3 | 
43 | N=C(N)c1ccc(-c2cc(CC(=O)N3CCN(C(c4ccccc4)c4ccccc4)CC3)c(-c3ccc(C(=N)N)cc3)o2)cc1 | 5.33 | 1.43 | > 50 | > 35 | > 10 | 
44 | N=C(N)c1ccc(-c2cc(CC(=O)NCCc3ccccc3)c(-c3ccc(C(=N)N)cc3)o2)cc1 | 1.19 | 1.18 | > 50 | > 42 | > 42 | 
45 | N=C(N)c1ccc(-c2ccc(-c3ccc(C(=N)N)cc3)o2)cc1 [FURAMIDINE] | 0.05 | 0.011 | 178 |  |  | bioavailability [10]: 0.2%; Cmax [11]: 8 nM; IC50 [12]: 0.2 µM; half-life [13]: 107 h; IC50 [14]: 2.8 µM
46 | CONC(=N)c1ccc(-c2ccc(-c3ccc(C(=N)NOC)cc3)o2)cc1 [PAFURAMIDINE] |  |  |  |  |  | Activity [15]: >95%; Activity [16]: >95%
